These results are taken from ChEMBL document CHEMBL3580633, “Benzoxaborole antimalarial agents. Part 4. Discovery of potent 6-(2-(alkoxycarbonyl)pyrazinyl-5-oxy)-1,3-dihydro-1-hydroxy-2,1-benzoxaboroles” (J Med Chem, 2015).

In series [1] the test system is Plasmodium berghei. Nature of the series: Antiplasmodial activity against Plasmodium berghei infected in Swiss Webster mouse assessed as mouse survival at 1 mg/kg, po dosed once daily for 4 consecutive days beginning 1 hr after initial infection and measured on day 8 post infection by Giemsa staining method. The format is functional. The gist of the method:
(§1)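 Female Swiss Webster mice (about 20 g) infected ip with 6 × 10^6 P. berghei-infected erythrocytes. Oral gavage once daily for 4 days, starting 1 h after infection. Vehicle PEG300/propylene glycol/water (55/25/20 by weight). Giemsa-smear parasitemia counted daily from day 4. Mice euthanised above 50% parasitemia. Survival followed to day 21, 5 mice per dose, chloroquine 30 mg/kg as reference.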

For series [2], the system named is Plasmodium falciparum. As to the kind of experiment: Antimalarial activity against chloroquine-resistant Plasmodium falciparum W2 cultured in human erythrocytes assessed as inhibition of parasite growth incubated for 48 hrs by YOYO-1 staining based flow cytometry. It is filed as functional, organism-based. The note with it: W2, 48 h. For orientation: A flow cytometer gives signals particle by particle.

Series [3] deals with Plasmodium berghei. As to the kind of experiment: Antiplasmodial activity against Plasmodium berghei infected in Swiss Webster mouse assessed as mouse survival at 11 mg/kg, po dosed once daily for 4 consecutive days beginning 1 hr after initial infection and measured on day 11 post infection by Giemsa staining method. The format is functional. The gist of the method: as §1

Series [4] concerns Plasmodium berghei. As to the kind of experiment: Antiplasmodial activity against Plasmodium berghei infected in Swiss Webster mouse assessed as mouse survival at 11 mg/kg, po dosed once daily for 4 consecutive days beginning 1 hr after initial infection and measured on day 8 post infection by Giemsa staining method. The format is functional. The gist of the method:
as §1

Series [5] concerns Plasmodium berghei. Nature of the series: Antiplasmodial activity against Plasmodium berghei infected in Swiss Webster mouse assessed as mouse survival at 100 mg/kg, po dosed once daily for 4 consecutive days beginning 1 hr after initial infection and measured on day 11 post infection by Giemsa staining method. The format is functional. The gist of the method:
as §1

Series [6] has as its system Plasmodium berghei. Nature of the series: Antiplasmodial activity against Plasmodium berghei infected in Swiss Webster mouse assessed as mouse survival at 33 mg/kg, po dosed once daily for 4 consecutive days beginning 1 hr after initial infection and measured on day 11 post infection by Giemsa staining method. It is filed as functional. The gist of the method:
(§2)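 Female Swiss Webster mice (about 20 g) were infected ip with 6 × 10^6 P. berghei-infected erythrocytes from a donor mouse. They were dosed by oral gavage once daily for 4 days, starting 1 h post-infection, in PEG 300/propylene glycol/water (55/25/20 by weight). Parasitemia was read daily on Giemsa smears from day 4, and mice were euthanized above 50% parasitemia. Percent survival was tracked to 21 days.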

Series [7] deals with Plasmodium berghei. Nature of the series: Antiplasmodial activity against Plasmodium berghei infected in Swiss Webster mouse assessed as mouse survival at 100 mg/kg, po dosed once daily for 4 consecutive days beginning 1 hr after initial infection and measured on day 5 post infection by Giemsa staining method. It is filed as functional. The gist of the method:
as §1

In series [8] the test system is Plasmodium berghei. Nature of the series: Antiplasmodial activity against Plasmodium berghei infected in Swiss Webster mouse assessed as mouse survival at 11 mg/kg, po dosed once daily for 4 consecutive days beginning 1 hr after initial infection and measured on day 9 post infection by Giemsa staining method. It is filed as functional. Put shortly:
as §1

For series [9], the system named is Plasmodium berghei. Nature of the series: Antiplasmodial activity against Plasmodium berghei infected in Swiss Webster mouse assessed as mouse survival at 1 mg/kg, po dosed once daily for 4 consecutive days beginning 1 hr after initial infection and measured on day 6 post infection by Giemsa staining method. It is filed as functional. The gist of the method: as §1

The test system of series [10] is Plasmodium berghei. As to the kind of experiment: Antiplasmodial activity against Plasmodium berghei infected in Swiss Webster mouse assessed as mouse survival at 33 mg/kg, po dosed once daily for 4 consecutive days beginning 1 hr after initial infection and measured on day 9 post infection by Giemsa staining method. It is filed as functional. Put shortly:
as §2

In series [11] the test system is Plasmodium berghei. Nature of the series: Antiplasmodial activity against Plasmodium berghei infected in Swiss Webster mouse assessed as mouse survival at 11 mg/kg, po dosed once daily for 4 consecutive days beginning 1 hr after initial infection and measured on day 5 post infection by Giemsa staining method. It is filed as functional. Put shortly: as §1
The subject of series [12] is Plasmodium berghei. As to the kind of experiment: Antiplasmodial activity against Plasmodium berghei infected in Swiss Webster mouse assessed as mouse survival at 11 mg/kg, po dosed once daily for 4 consecutive days beginning 1 hr after initial infection and measured on day 12 post infection by Giemsa staining method. The format is functional. Put shortly: as §1
For series [13], the system named is Plasmodium berghei. As to the kind of experiment: Antiplasmodial activity against Plasmodium berghei infected in Swiss Webster mouse assessed as mouse survival at 3 mg/kg, po dosed once daily for 4 consecutive days beginning 1 hr after initial infection and measured on day 9 post infection by Giemsa staining method. The format is functional. Put shortly:
as §1

Series [14] deals with Plasmodium berghei. Nature of the series: Antiplasmodial activity against Plasmodium berghei infected in Swiss Webster mouse assessed as mouse survival at 11 mg/kg, po dosed once daily for 4 consecutive days beginning 1 hr after initial infection and measured on day 10 post infection by Giemsa staining method. The format is functional. Put shortly: as §1
The subject of series [15] is Jurkat. As to the kind of experiment: Cytotoxicity against human Jurkat cells incubated for 72 hrs by MTT assay. It is filed as cell-based. (In general: Formazan colour is commonly taken as a measure of viable cells.)
For series [16], the system named is Plasmodium falciparum. Nature of the series: Antimalarial activity against chloroquine-sensitive Plasmodium falciparum 3D7 cultured in human erythrocytes incubated for 48 hrs by [3H]-hypoxanthine incorporation assay. It is filed as functional, organism-based. Put shortly:
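3D7 parasites in human erythrocytes, RPMI-1640 with 0.5% Albumax II, […], 37 °C, 5% O2/5% CO2. Asynchronous cultures (0.5% parasitemia, 2% hematocrit) given 3-fold serial dilutions for 24 h. [3H]hypoxanthine then added for a further 24 h, and incorporation counted by scintillation. Normalised to drug-free infected cells. IC50 from at least three independent experiments.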

A short description of series [17]: AUC (0 to infinity) in CD1 mouse at 5 mg/kg, po by HPLC coupled to tandem mass spectrometry. The format is ADME, organism-based. The arrangement: dose 5 mg/kg, route oral, time infinity. The note with it: in vivo. Put shortly: (§3)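 Adult female CD-1 mice received 5 mg/kg by both the iv and the oral-gavage route. Two vehicles were used: PEG 400/dimethylacetamide/water (45/10/45, pH 5.8), or PEG 300/propylene glycol/water (55/25/20, pH 5.9). Blood samples were collected and drug was quantified by HPLC-tandem MS.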

Series [18] can be described thus: Tmax in CD1 mouse at 5 mg/kg, po by HPLC coupled to tandem mass spectrometry. The note with it: in vivo. The format is ADME, organism-based. Put shortly:
as §3

Series [19] is described as follows: Cmax in CD1 mouse at 5 mg/kg, po by HPLC coupled to tandem mass spectrometry. It is filed as ADME, organism-based. The arrangement: dose 5 mg/kg, route oral. The note with it: in vivo. The gist of the method:
as §3

Series [20] is described as follows: AUC (0 to infinity) in CD1 mouse at 5 mg/kg, iv by HPLC coupled to tandem mass spectrometry. The format is ADME, organism-based. The arrangement: dose 5 mg/kg, route intravenous, time infinity. The note with it: in vivo. Put shortly: as §3
In series [21] the test system is Mus musculus. Nature of the series: Oral bioavailability in CD1 mouse at 5 mg/kg by HPLC coupled to tandem mass spectrometry. The format is ADME, organism-based. The note with it: in vivo. Put shortly: as §3
A short description of series [22]: Volume of distribution at steady state in CD1 mouse at 5 mg/kg, iv by HPLC coupled to tandem mass spectrometry. The format is ADME, organism-based. The note with it: in vivo, read-out: Vdss. Put shortly:
as §3

Series [23] in a line: Terminal half life in CD1 mouse at 5 mg/kg, po by HPLC coupled to tandem mass spectrometry. The format is ADME, organism-based. The note with it: in vivo, read-out: beta t1/2 (converted). Put shortly: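 Adult female CD-1 mice were given oral gavage at 5 mg/kg in a formulated solution, either PEG 400/dimethylacetamide/water (45/10/45, pH 5.8) or PEG 300/propylene glycol/water (55/25/20, pH 5.9). Blood samples were analysed for drug by HPLC-tandem MS, and the terminal half-life was derived.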

Series [24] can be described thus: Clearance in CD1 mouse at 5 mg/kg, iv by HPLC coupled to tandem mass spectrometry. The note with it: in vivo. The format is ADME, organism-based. Put shortly: as §3
The nature of series [25]: Stability in mouse liver microsomes assessed as compound remaining at 1 uM incubated for 1 hr in presence of NADPH by LC/MS/MS method. It is filed as ADME. The gist of the method:
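Compound at 1 μM final (from a 1 mg/mL DMSO stock) was incubated with mouse or human liver microsomes (0.5 mg/mL protein) in 100 mM potassium phosphate, pH 7.4, at 37 °C with shaking, with or without 1 mM NADPH. Samples were taken over 0–120 min and tested in duplicate. Reactions were quenched with cold acetonitrile plus internal standard and analyzed by LC/MS/MS.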

Regarding `O=C(O)c1cnc(Oc2ccc3c(c2)B(O)OC3)cn1`, the survival at 1 mg/kg in [1] amounted to 40%; in [9], 100%. For the same molecule, the IC50 in series [2] was 150 nM; in [15], more than 100000 nM. The survival at 11 mg/kg in [3] amounted to 20%; in [4], 60%; in series [8], 20%; in [11], 100%; in series [12], 0%; in series [14] it was 20%. For the same molecule, the survival at 100 mg/kg in [5] stood at 60%; in [7], 100%. Besides, the survival at 33 mg/kg in series [6] and in series [10] was 40% throughout. Besides, the survival at 3 mg/kg in [13] is 0%.
`O=C(O)c1ccc(Oc2ccc3c(c2)B(O)OC3)cn1`: the survival at 1 mg/kg in series [1] came out at 0%; in [9], 100%. Further, the IC50 in [2] turned out to be 170 nM; in [16] it was 540 nM. Moreover, the survival at 11 mg/kg turned out to be 40% in series [4], 0% in [8] and 100% in series [11]. Further, the survival at 100 mg/kg in [7] is 100%. For the same molecule, the survival at 33 mg/kg in [10] is 0%. In addition, the survival at 3 mg/kg in [13] came out at 0%.
Consider `COC(=O)c1cnc(Oc2ccc3c(c2)B(O)OC3)cn1`, for which the survival at 1 mg/kg in [1] was 40%; in series [9] it was 100%. For the same molecule, the IC50 in series [2] was 1.4 nM; in series [16] it was 1.9 nM; in series [15], 7590 nM. Moreover, the survival at 11 mg/kg stood at 80% in [3]; 100% in series [4]; 80% in series [8]; 100% in [11]; 0% in [12]; 80% in series [14]. In addition, the area under the curve AUC(0-inf) in [17] turned out to be 100 ng·h/mL; in series [20], 400 ng·h/mL. Further, the Tmax in series [18] was 15 min. The same molecule registered a Cmax in [19] of 160 ng/mL. The molecule also had a F in series [21] of 23%. The survival at 100 mg/kg in [5] and in series [7] was 100% in each case. The Vd in [22] amounted to 0.926 L/kg. For the same molecule, the survival at 33 mg/kg in series [6] and in [10] was 100% each time. In addition, the survival at 3 mg/kg in series [13] worked out at 40%. The half-life in series [23] was 60 min. For the same molecule, the clearance in series [24] is 208 mL/min/kg. In addition, the Stability in [25] was found to be 0%.
Turning to `NC(=O)c1cnc(Oc2ccc3c(c2)B(O)OC3)cn1`, the survival at 1 mg/kg came to 40% in series [1] and 100% in [9]. Further, the concentration for half-maximal inhibition (IC50) in [2] amounted to 210 nM; in series [16] it was 350 nM; in series [15], 48200 nM. Also, the AUC(0-inf) in [17] amounted to 2290 ng·h/mL; in series [20] it was 2200 ng·h/mL. The Tmax in [18] is 15 min. Besides, the Cmax in [19] came out at 1380 ng/mL. In addition, the survival at 11 mg/kg in [4] is 100%; in series [8] it was 60%; in series [11] it was 100%; in [14] it was 0%. Also, the F in series [21] is reported as 99%. Moreover, the Vd in series [22] is 0.973 L/kg. The survival at 100 mg/kg in [7] was 100%. Also, the survival at 33 mg/kg in series [10] stood at 60%. The survival at 3 mg/kg in [13] is 0%. The half-life in series [23] was 126 min. The molecule further gave a clearance in [24] of 37.7 mL/min/kg. The Stability in series [25] came out at 97%.

Usually IC50 stands for the midpoint of a concentration-inhibition curve. Usually AUC(0-inf) stands for the area under the concentration-time curve extrapolated to infinity. Lower therefore signals low exposure. As a reminder, the Tmax is the time at which the peak concentration occurs. In general, Cmax refers to the highest concentration seen after dosing. As usually defined, the clearance is a measure of how efficiently the substance is removed, as volume per time. A high value points to efficient removal.
